One series concerns A549. The series is described as follows: Growth inhibition of human A549 cells after 48 hrs by MTT assay. In kind it is functional, cell-based. Conditions: A549, 48 h. The method, boiled down:
(§1)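 Cells seeded at 8000/well, treated 24 h later in duplicate with a range of concentrations (DMSO stock 10 g/L diluted in fresh medium), 48 h at 37 °C, 5% CO2. MTT (5 mg/ml in PBS) added for 4 h, formazan dissolved in DMSO, absorbance read at 570 nm. IC50 is the concentration giving 50% survival.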
In general terms: Tetrazolium dyes change colour on reduction, which living cells bring about.

In the next series the test system is HeLa. Description: Growth inhibition of human HeLa cells after 48 hrs by MTT assay. In kind it is functional, cell-based. The method, boiled down:
as §1

Series [1] is described as follows: Growth inhibition of human QGY7701 cells after 48 hrs by MTT assay. The class given is functional. The following applies: QGY7701, 48 h. The method in brief: as §1
The next series relates to Huh-7. The series is described as follows: Growth inhibition of human HuH7 cells after 48 hrs by MTT assay. In kind it is functional, cell-based. Conditions: Huh-7, 48 h. The method in brief:
as §1

Series [2] in a line: Growth inhibition of human L02 cells after 48 hrs by MTT assay. The class given is functional, cell-based. Conditions: L02, 48 h. The method, boiled down: as §1
Series [3] in a line: Cytotoxicity against human HepG2(2.2.15) cells compound treated for 48 hrs followed by incubation for 9 days by MTT assay. The class given is cell-based. The method, boiled down: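 HepG2 2.2.15 cells kept 48 h in plates before adding compounds (DMSO stocks serially diluted in medium), then incubated at 37 °C for 9 days. Media-only wells as blank. MTT (5 g/L) added 4 h before lysis in 10% SDS/50% DMF, pH 7.2; OD at 570 nm gives percent cell death; CC50 derived.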

Series [4] relates to Hepatitis B virus. The series is described as follows: Antiviral activity against HBV infected in human HepG2(2.2.15) cells assessed as inhibition of viral replication after 9 days by fluorescence PCR method. The class given is functional, organism-based. The following applies: HepG2 2.2.15, 216 h. The method in brief:
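HepG2 2.2.15 cells given a range of compound concentrations for nine days; HBV DNA quantified by fluorescence PCR. IC50 taken as the concentration giving 50% inhibition of HBV DNA replication.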

The test system of series [5] is Hepatitis B virus. The series is described as follows: Antiviral activity against HBV infected in human HepG2(2.2.15) cells assessed as inhibition of HBeAg production after 9 days by ELISA. In kind it is functional, organism-based. Conditions: HepG2 2.2.15, 216 h. The method, boiled down:
(§2)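 HepG2 2.2.15 cells (HBV-producing) given a range of compound concentrations for nine days; culture supernatants collected and HBsAg or HBeAg levels measured by ELISA. IC50 taken as the concentration giving 50% inhibition of antigen level.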
(In general: In an ELISA, binding on a coated surface is turned into a signal by an enzyme label.)

Series [6] concerns Hepatitis B virus. Description: Antiviral activity against HBV infected in human HepG2(2.2.15) cells assessed as inhibition of HBsAg production after 9 days by ELISA. The class given is functional, organism-based. The following applies: HepG2 2.2.15, 216 h. The method in brief:
as §2

With `COc1cccc(NC(=O)/C=C/c2coc3cc(OC)ccc3c2=O)c1`, the half-inhibitory concentration (IC50) (in general, the concentration needed to halve the response being measured) in the series on A549 is 12.8 µM; with HeLa it was 19.2 µM; in [1] it was 39.1 µM; in the series on Huh-7, 11.1 µM; in [2], over 200 µM; in the series on Hepatitis B virus [4] it was over 100 µM. Also, the IC50 in the series with Hepatitis B virus [5] and with Hepatitis B virus [6] was over 100 µM in each case. Also, the CC50 (as a rule, the concentration that lowers cell viability or growth by half) at 48 h in [3] came out at 1130 µM.

As to `CCOc1ccc(NC(=O)/C=C/c2coc3cc(OC)ccc3c2=O)cc1`, the 50% inhibitory concentration (IC50) was over 100 µM in the series on A549; over 100 µM in the series on HeLa; over 100 µM in series [1]; 3.23 µM in the series on Huh-7; over 200 µM in series [2]; over 100 µM with Hepatitis B virus [4]. The IC50 in the series with Hepatitis B virus [5] and with Hepatitis B virus [6] was over 100 µM throughout. In [3], this compound yielded a CC50 at 48 h of 460 µM.

On to `O=c1[nH]cc(F)c(=O)[nH]1` [FLUOROURACIL], for which, in the series with Huh-7, the 50% inhibitory concentration (IC50) turned out to be 15.8 µM.

As to `O=C(/C=C/c1coc2cc(O)ccc2c1=O)NCc1ccccc1`, the IC50 with A549 was over 100 µM; in the series on HeLa, over 100 µM; in series [1], 63 µM; with Huh-7 it was 4.69 µM; in series [2], over 200 µM; in the series on Hepatitis B virus [4], over 100 µM. Besides, the IC50 in the series on Hepatitis B virus [5] and in the series on Hepatitis B virus [6] was over 100 µM in each case. The compound also registered a CC50 at 48 h in series [3] of 436 µM.

As to `COc1ccc2c(=O)c(/C=C/C(=O)Nc3cc(C)ccc3C)coc2c1`, the half-inhibitory concentration (IC50) in the series with A549 is 15.5 µM; in the series on HeLa it was 58.4 µM; in series [1] it was over 100 µM; in the series with Huh-7 it was 11.1 µM; in [2], over 200 µM; with Hepatitis B virus [4], over 100 µM. Also, the IC50 in the series on Hepatitis B virus [5] and in the series on Hepatitis B virus [6] was over 100 µM in each case. Also, half-maximal cytotoxicity in [3] (CC50 at 48 h) was put at 1100 µM.

As to `Cc1ccccc1NC(=O)/C=C/c1coc2cc(O)ccc2c1=O`, the 50% inhibitory concentration (IC50) in the series with A549 was over 100 µM; in the series with HeLa it was 8.67 µM; in series [1], 9.32 µM; in the series with Huh-7, 11.1 µM; in series [2], over 200 µM; in the series on Hepatitis B virus [4], over 100 µM. Besides, the IC50 in the series with Hepatitis B virus [5] and in the series with Hepatitis B virus [6] was over 100 µM each time. Also, it took 374 µM to reach half-maximal cytotoxicity in [3] (CC50 at 48 h).

In the case of `COc1ccc2c(=O)c(/C=C/C(=O)Nc3ccc(F)cc3)coc2c1`, the IC50 with A549 is 26.8 µM; in the series on HeLa it was 9.68 µM; in [1] it was over 100 µM; with Huh-7, 33.9 µM; in series [2], over 200 µM; in the series with Hepatitis B virus [4], over 100 µM. Moreover, the IC50 with Hepatitis B virus [5] and in the series on Hepatitis B virus [6] was over 100 µM throughout. In addition, the CC50 at 48 h in series [3] amounted to 743 µM.

With `COc1ccc2c(=O)c(/C=C/C(=O)Nc3ccccc3OC)coc2c1`, the half-maximal inhibitory concentration (IC50) in the series on A549 is over 100 µM; with HeLa, over 100 µM; in series [1], 17.6 µM; in the series with Huh-7, 32.3 µM; in [2], over 200 µM; in the series with Hepatitis B virus [4], over 100 µM. Further, the IC50 with Hepatitis B virus [5] and in the series on Hepatitis B virus [6] was over 100 µM in each case. Moreover, in series [3], the cytotoxic concentration (CC50) at 48 h is 1050 µM.

Regarding `COc1ccc2c(=O)c(/C=C/C(=O)Nc3ccccc3Cl)coc2c1`, the IC50 in the series with A549 was 29.9 µM; in the series on HeLa it was 22.4 µM; in [1] it was 23 µM; in the series on Huh-7, 58.4 µM; in series [2], over 200 µM; with Hepatitis B virus [4] it was over 100 µM. For the same compound, the IC50 in the series with Hepatitis B virus [5] and in the series with Hepatitis B virus [6] was over 100 µM each time. For the same compound, it took 1010 µM to reach half-maximal cytotoxicity in series [3] (CC50 at 48 h).

Regarding `COc1ccc2c(=O)c(/C=C/C(=O)NCCc3cccc(F)c3)coc2c1`, the IC50 was 9.77 µM in the series on A549; 15.3 µM in the series with HeLa; 23.4 µM in [1]; 8.96 µM in the series with Huh-7; over 200 µM in series [2]; over 100 µM in the series on Hepatitis B virus [4]. For the same compound, the IC50 with Hepatitis B virus [5] and in the series on Hepatitis B virus [6] was over 100 µM in each case. In series [3], it took 1030 µM to reach half-maximal cytotoxicity (CC50 at 48 h).
